# Assay outcomes from PubChem.
# Rows were chosen to be rich in hits. Some 2.4% of all compounds tested hit in one or more screens of this group.
# S1P4 agonist: S1P4 receptor agonists, primary screen, cell-based; Sphingosine 1-phosphate receptor 4 (Homo sapiens), O95977; AID 1509, 2009; 0.35% of 220,000 active; activation, % at 4.98 µM; S1P4-expressing cell line, agonist reporter assay; in the data active means activation above about 11%
# Target sequence (O95977 whole entry, looked up): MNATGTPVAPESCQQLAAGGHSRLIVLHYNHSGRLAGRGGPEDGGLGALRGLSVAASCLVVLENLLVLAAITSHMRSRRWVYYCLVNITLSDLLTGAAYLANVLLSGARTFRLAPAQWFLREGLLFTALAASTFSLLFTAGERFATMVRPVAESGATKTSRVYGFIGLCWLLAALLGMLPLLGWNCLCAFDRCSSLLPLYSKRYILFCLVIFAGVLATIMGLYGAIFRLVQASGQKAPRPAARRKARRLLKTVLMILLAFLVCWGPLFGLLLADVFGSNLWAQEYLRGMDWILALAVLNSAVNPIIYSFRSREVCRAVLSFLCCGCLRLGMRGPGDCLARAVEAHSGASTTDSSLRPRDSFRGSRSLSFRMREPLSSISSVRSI
# NPY-Y1 PAM-ag: NPY-Y1 receptor potentiators or agonists, primary screen, cell-based. NPY-Y1 expressing cells, potentiator/agonist activation. activation, % at 3.6 µM. 0.37% of 220,000 active. AID 1304, 2008; in the data active means activation above about 33%, passing the limit was not always enough;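 further: cells stimulated with NPY at EC10 then isoproterenol at EC100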
# NPY-Y2 antag: NPY-Y2 receptor antagonists, primary screen, cell-based; Neuropeptide Y receptor type 2 (Homo sapiens), P49146; NPY-Y2 expressing cells, antagonist mode; inhibition, % at 2.7 µM; 0.99% of 140,000 active
# S1P4 antag: S1P4 receptor antagonists, primary screen, cell-based | AID 1510, 2009 | inhibition, % at 4.98 µM | Sphingosine 1-phosphate receptor 4 (Homo sapiens), O95977 | 0.26% of 220,000 active | S1P4-expressing cells, antagonist mode, reporter read-out; in the data active means inhibition above about 29%
# NPY2 pot ag: NPY-Y2 potentiators or agonists, primary screen, cell-based. Neuropeptide Y receptor type 2 (Homo sapiens), P49146. cells expressing NPY-Y2, potentiator/agonist read-out. activation, % at 3.6 µM. 0.45% of 220,000 active; in the data active means activation above about 27%;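 further: cells stimulated with NPY near EC25 plus isoproterenol at EC100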
# NPY-Y1 antag: NPY-Y1 receptor antagonists, primary screen, cell-based; Neuropeptide Y receptor type 1 (Homo sapiens), P25929; HEK293-CNG Y1 cells, membrane potential fluorescence; NPY at EC95, then isoproterenol; inhibition, % at 3.6 µM; 1% of 200,000 active; AID 1040, 2008;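 active means inhibition above the campaign mean inhibition of all tested compounds plus 3 SD, cut at about 20% in these data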
#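 Material: Y1- and CNG-channel-expressing HEK293 cells / Probe or stimulus: NPY 25 nM then isoproterenol 1 µM plus Ro 20-1724 25 µM / Doses: 3.6 µM single dose, DMSO 0.4% / Schedule: compound incubation 1 h at room temperature, readout 45 min post-stimulation / Signal: membrane potential fluorescence / Benchmarks: isoproterenol-only wells as full block versus NPY-plus-isoproterenol wells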
# NPY1 antag conf: NPY-Y1 receptor antagonists, retest of hits, confirmation, HEK293-CNG cells, membrane potential fluorescence, triplicate; 21% of 1,200 active; inhibition, % at 3.6 µM; cAMP; NPY challenge against isoproterenol-raised cAMP; shares compounds with NPY-Y1 antag; in the data active means inhibition above about 20%
# NPY-Y2 antag ct: NPY-Y2 receptor antagonists, selectivity check, confirmation, counter-screen for NPY-Y1 antagonist project, HEK293-CNG cells, membrane potential fluorescence, triplicate. shares compounds with NPY-Y1 antag. antagonism; cells given NPY, then isoproterenol. inhibition, % at 3.6 µM. 28% of 1,200 active. AID 1255, 2008
# Numbers stand for hits; 0 = inactive; - = not tested or not shown. Unless noted, no stated cut-off is given here; in the data, active means inhibition above about 17%; inactive means the rest.
SMILES,S1P4 agonist,NPY-Y1 PAM-ag,NPY-Y2 antag,S1P4 antag,NPY2 pot ag,NPY-Y1 antag,NPY1 antag conf,NPY-Y2 antag ct
Clc1ccc(CN2CCCCCCC2)cc1,0,0,0,0,0,0,-,-
CNCCCOc1cccc(Oc2ccccc2)c1,0,0,-,0,0,23,0,0
O=C(O)c1ccc(Cn2c(SCc3cc(=O)n4cc(Br)ccc4n3)nc3ccsc3c2=O)cc1,0,0,-,0,0,0,-,-
Clc1cccc(Cl)c1CSc1nnc(/C=C/c2ccccc2)o1,0,0,0,0,0,23.3,0,0
CCOC(=O)C1=C(C)Nc2nc(C)nn2C1c1cc(OC)ccc1OC (configuration not stated),0,0,0,0,0,0,-,-
CCc1nnc(NC(=O)CSc2nnc(-c3cccnc3)n2C)s1,0,0,-,0,0,0,-,-
COC(=O)c1cc2occc2n1Cc1nc(-c2ccc(Cl)cc2)oc1C,0,0,0,0,0,0,-,-
CNNC(=S)Nc1cccc(C(F)(F)F)c1,0,0,-,0,0,-,-,-
CC(=O)NC(NC(=S)Nc1ccc(S(N)(=O)=O)cc1)C(Cl)(Cl)Cl (configuration not stated),0,0,-,0,0,-,-,-
Cc1ccc(Cl)cc1N1CCN(C(c2ccc(C#N)cc2)c2nnnn2C2CCCC2)CC1 (configuration not stated),0,0,0,0,0,27,0,0
CN(CCC#N)C(=S)NC(=O)c1ccc(S(=O)(=O)N2CCOCC2)cc1,0,0,-,0,0,46,0,0
OC1CCCN(Cc2ccc3ccc4cccc5ccc2c3c45)C1 (configuration not stated),0,0,0,0,0,24.7,0,17.3
CSc1ccc(-c2nc3cnccn3c2Nc2ccc3c(c2)OCO3)cc1,0,0,0,0,0,28,0,0
Nc1ccc(N(CCO)CCO)cc1,0,0,-,0,0,0,-,-
COc1cccc(CNC23CC4CC(CC(C4)C2)C3)c1OCc1ccccc1,0,0,-,0,0,165,114,84
Cc1ccc(CSCCNC(=O)c2ccc(NS(C)(=O)=O)cc2)cc1,0,0,-,0,0,0,-,-
Clc1ccc(-c2csc(Nc3ccccc3)[n+]2Cc2ccco2)c(Cl)c1,0,0,-,0,0,32,23,0
COc1ccccc1NC(=O)CSc1nc(N)c(-c2ccccc2)c(=O)[nH]1,0,0,-,0,0,74,55,68
CCC(C)[C@H](NC(=O)NCc1ccco1)C(=O)OC (some centres not stated),0,0,-,0,0,-,-,-
Cc1ccc(C(=O)Nc2ccnc(-c3cccnc3)n2)cc1,0,0,-,0,0,0,-,-
CC(C)C(c1nnnn1Cc1ccco1)N1CCN(C2CCCC2)CC1 (configuration not stated),0,0,0,0,0,0,-,-
c1cc2ccc3ccc(CN4CCOCC4)c4ccc(c1)c2c34,0,0,0,0,0,0,-,-
Cc1cccc(C(C)(C)C)c1OCCCCN1CCCC1,0,0,0,0,0,21,0,0
CCOC(=O)C(CO)(NC(C)=O)C(=O)OCC,0,0,0,0,0,25,0,0
COc1ccc(-c2cc(C(F)(F)F)nc(N3CCN(C)CC3)n2)cc1,0,0,0,0,0,25,0,0
SMILES,S1P4 agonist,NPY-Y1 PAM-ag,NPY-Y2 antag,S1P4 antag,NPY2 pot ag,NPY-Y1 antag,NPY1 antag conf,NPY-Y2 antag ct
Cc1cc2cc(C)c(NCCNC(=O)c3cccc(F)c3)nc2cc1C,0,0,-,0,0,40,28,0
CN(C)CCNC(=O)c1sc2cccc(F)c2c1Cl,0,0,-,0,0,33,0,0
Cc1cc(Br)ccc1OCCCCNC(C)(C)C,0,0,0,0,0,0,-,-
Cc1ccnn1CCC(=O)N1CCCC(CCC(=O)N2CCN(c3ccccn3)CC2)C1 (configuration not stated),0,0,-,0,0,0,-,-
COc1cccc(Oc2cn[nH]c2-c2ccc(O)cc2O)c1,0,0,0,0,0,153.2,61.5,0
CC(NC(=O)c1cc(COc2c(F)cccc2F)on1)c1cnn(-c2ccccc2)c1 (configuration not stated),0,0,-,0,0,22,0,0
c1ccc(CN(Cc2ccco2)C(c2ccncc2)c2nnnn2C2CCCC2)cc1 (configuration not stated),0,0,0,0,0,26,0,0
CCOC(=O)N1CCN(Cc2nc(-c3ccc(OC)cc3)no2)CC1,0,0,0,0,0,0,-,-
C/C=C(/C)C(=O)O[C@@H]1c2c(ccc3ccc(=O)oc23)OC(C)(C)[C@@H]1OC(=O)/C(C)=C\C,0,0,0,0,0,31,0,0
Cc1[nH]c2ccccc2c1/C=N/NC(N)=S,0,0,-,0,0,-,-,-
Cc1ccc(C(=O)CSc2nnc(COc3cccc(C)c3)o2)cc1,0,0,0,0,0,20.9,0,0
O=C(c1ccc(Br)o1)N1CCc2ccccc21,0,0,-,0,0,0,-,-
CSc1nc2ccc(Br)cc2[nH]1,0,0,-,0,0,0,-,-
NNC(=S)Nc1cccc(-c2n[nH]c(=S)o2)c1,0,0,-,0,0,-,-,-
COc1ccc(Oc2c(-c3ccc(O)cc3O)n[nH]c2C)cc1,0,0,0,0,0,83,35,0
